Laboratory results from PubChem BioAssay AID1885 (Broad Institute, 2009).
The campaign covered roughly 300,000 compounds. About 4,400 (1.5%) were called active. The sample holds actives, similar compounds and a random draw of the others, so the mix is not that of the screen. A number with no mark means an inactive call.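 How the source made its calls: active means mean inhibition across valid replicates above about 55% (limit read from the data); inconclusive means mean below that limit but half or more replicates reach it; inactive means mean below it, under half of replicates reach it.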

test: inhibitors of intracellular T. cruzi growth, primary screen, luminescence, NIH3T3 host cells (AID 1885);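 further: signal also drops with host cell toxicity which is not excluded here; 0% = plate median of DMSO wells and 100% = zero luminescence signal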; conditions: T. cruzi beta-gal in NIH3T3, luminescence, 90 h; hits give high values; concentration not given here
How it was run: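 assay system = mouse NIH/3T3 fibroblasts infected with β-gal-expressing T. cruzi Tulahuen C4 | input = 5,000 NIH/3T3 host cells per well | buffer or medium = DMEM plus 2% FBS | timing = 3 h host attachment, then at least 90 h co-culture | measured by = GalScreen luminescence, 60 min | evaluation = luminescence reflecting intracellular parasite burden, expressed as percent inhibition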

Compared with `COc1ccccc1CN(C)C(=O)c1cc2ccccc2o1`, `N=c1oc2ccccc2cc1C(=O)NCc1ccccc1` is lower in inhibition: 0.505% for the first, -12.9% for the second.

Going from `O=C(COc1ccc2ccc(=O)oc2c1)NCC(O)c1ccccc1` (stereo unspecified) to `COc1ccc(NC(=O)C(=O)NCC(c2ccco2)N2CCc3ccccc3C2)cc1` (stereo unspecified), the inhibition rises from -12.4% to 9.29%.

Going from `COc1cc(NC(=O)CCNC(=O)Cn2ccc3ccccc3c2=O)cc(OC)c1OC` to `CCOc1cc(NC(=O)Nc2ccccc2)c(OCC)cc1NC(=O)CC`, the inhibition falls from -1.49% to -28.4%.

Going from `Cc1ccc(-c2c(C)n([O-])c3c([n+]2=O)CCC3)cc1` to `Cc1ccc(S(=O)(=O)N2CCCC2C(=O)OCc2nc3sc(C)c(C)c3c(=O)[nH]2)cc1` (stereo unspecified), the inhibition falls from -4.48% to -13%.

Going from `NC(=O)c1ccccc1NC(=O)c1ccccc1F` to `Cc1ccccc1C(=O)NNC(=O)CN1C(=O)c2ccccc2C1=O`, the inhibition falls from -8.84% to -15.4%.

Going from `COc1cccc(N(CC(=O)NC2CCCCCC2)S(=O)(=O)c2ccccc2)c1` to `CC(=O)CC(CC(=O)NC1CCCCC1)c1ccccc1` (stereo unspecified), the inhibition falls from 21.4% to -21.8%.

Going from `Cc1cc(C(=O)N/N=C/c2ccccc2[N+](=O)[O-])c(C)o1` to `Cc1cc(C(=O)N/N=C/c2cc([N+](=O)[O-])cc(C)c2O)n[nH]1`, the inhibition falls from -0.35% to -40.2%.

First: Cc1ccc(-c2ccc(/C=N/NC(=O)CN3CCOCC3)o2)cc1[N+](=O)[O-]
Second: COc1ccc(C(=O)NCC(=O)N/N=C/c2ccc([N+](=O)[O-])o2)cc1OC
The inhibition of the first is lower: -11.4% for the first, -11% for the second.

Going from `CC(=O)N1CCN(CC(C)(C)NS(=O)(=O)c2ccc(C)cc2)CC1` to `CCOC(=O)N1CCN(S(=O)(=O)c2ccc(-n3cnnn3)cc2)CC1`, the inhibition falls from 11.8% to 0.644%.

First: O=C(Nc1ncc([N+](=O)[O-])s1)C1COc2ccccc2O1 (stereo unspecified)
Second: O=C(Cc1c(F)cccc1Cl)Nc1ncc([N+](=O)[O-])s1
The inhibition of the first is lower: -1.76% for the first, 50.4% for the second.

Going from `COc1ccc(OCc2cc(C(=O)NCC3(C)COC3)no2)c(Cl)c1` to `Cc1noc(C)c1CSCC(=O)Nc1ccc(Br)cc1Cl`, the inhibition rises from -0.702% to 1.67%.

Compared with `CCCCn1c(N)c(N(CCOC)C(=O)c2cccc(S(=O)(=O)N3CCCCC3)c2)c(=O)[nH]c1=O`, `CCN1CCN(c2ccc(S(=O)(=O)N3CCCCC3)cc2NC(=O)c2cccc(NC(C)=O)c2)CC1` is higher in inhibition: -8.61% for the first, 0.05% for the second.

Going from `COCCCNC(=O)/C=C/c1ccc(OCc2c(F)cccc2Cl)cc1` to `O=C(/C=C/c1ccc(OCc2c(F)cccc2Cl)cc1)N1CCOCC1`, the inhibition falls from 19% to 16.6%.

Going from `COc1ccc(C2c3[nH]c4ccccc4c3C[C@H]3C(=O)N(CC(C)C)CC(=O)N23)c(OC)c1` (stereo partly specified) to `CCOC(=O)C1=C(c2ccccc2)N=C2SCC(=O)N2C1c1ccc(O)c(OC)c1` (stereo unspecified), the inhibition falls from 9.19% to -14.5%.

First: COCCCNC(=S)N(CCN(C)C)Cc1cc2cc3c(cc2[nH]c1=O)OCCO3
Second: Cc1cccc2cc(CN(Cc3cccs3)C(=S)NCc3ccco3)c(=O)[nH]c12
The inhibition of the first is lower: -7.66% for the first, 18.3% for the second.

Compared with `COc1ccc(Cc2cc(-c3ccc(F)cc3)n[nH]c2=O)cc1`, `COc1ccc(-c2nc(CS(=O)(=O)CC(=O)NCc3cccc(Br)c3)c(C)o2)cc1` is lower in inhibition: -6.16% for the first, -6.3% for the second.

First: CC1(c2ccccc2)NC(=O)N(CC(=O)Nc2cc(Cl)ccc2N2CCOCC2)C1=O (stereo unspecified)
Second: O=C(COc1cccc2ccccc12)Nc1cc(S(=O)(=O)N2CCOCC2)ccc1N1CCOCC1
The inhibition of the first is higher: 5.62% for the first, 2.7% for the second.

First: CCc1cccc(C)c1NC(=O)COC(=O)CNC(=O)c1cccs1
Second: COc1cc(/C=N/NC(=O)CNC(=O)c2ccncc2)ccc1OC(C)=O
The inhibition of the first is lower: -15.5% for the first, -4.41% for the second.

Going from `Cc1cccc(N(CC(=O)N=Nc2c(O)[nH]c3ccccc23)S(C)(=O)=O)c1C` to `COc1ccc2ccccc2c1/C=N/NC(=O)c1cc(C)[nH]n1`, the inhibition falls from 16.1% to -14.2%.

First: CN1CCN(c2ccc(S(=O)(=O)Nc3ccccc3)cc2[N+](=O)[O-])CC1
Second: CN1CCN(c2ccc(S(=O)(=O)N3CCCCC3)cc2NC(=O)Cc2ccccc2F)CC1
The inhibition of the first is lower: 18.5% for the first, 45.1% for the second.

Going from `O=C(NCC(c1ccco1)N1CCc2ccccc2C1)c1ccccc1Cl` (stereo unspecified) to `O=C(NCCN1CCOCC1)c1cc(-c2cccs2)nc2ccccc12`, the inhibition falls from -5.54% to -5.61%.

First: O=C(NCc1cccnc1)c1cc(S(=O)(=O)N2CCOCC2)c(Cl)cc1Cl
Second: CC(=O)NCCC(=O)Nc1cc(S(=O)(=O)N2CCOCC2)ccc1N1CCOCC1
The inhibition of the first is higher: 3.92% for the first, -12% for the second.

First: O=C(Nc1cccc(NC(=O)c2ccco2)c1)c1cnccn1
Second: O=C(Nc1cc(-c2nc3ncccc3o2)ccc1Cl)c1ccco1
The inhibition of the first is higher: 21.9% for the first, -11% for the second.

Compared with `N#Cc1ccccc1NC(=O)COc1c(Br)cc(Br)c2cccnc12`, `COC(=O)c1cc(-c2cccs2)nc2ccccc12` is higher in inhibition: -12.8% for the first, 5.51% for the second.

Going from `Cc1nn(C)c(C)c1CN(C(=O)CCc1nnc(Cc2c[nH]c3ccccc23)o1)C(C)C` to `CC(Sc1nnc(-c2ccccc2F)n1C1CC1)C(N)=O` (stereo unspecified), the inhibition falls from 9.23% to -10.8%.

Going from `CCc1ccccc1NC(=O)NCCN1CCCCC1` to `CCOc1ccc(C(=O)NCC(=O)N2CCCCCCC2)cc1OCC`, the inhibition rises from 1.39% to 17.5%.

Compared with `CC1CCN(C(=S)c2cccc([N+](=O)[O-])c2)CC1`, `COc1cnn(-c2ccc([N+](=O)[O-])cc2)c(=O)c1Cl` is higher in inhibition: 1.31% for the first, 7.92% for the second.

First: O=C(c1cc(C(=O)N2CCN(c3ccc(F)cc3)CC2)cc([N+](=O)[O-])c1)N1CCN(c2ccc(F)cc2)CC1
Second: O=C(NCCS(=O)(=O)N1CCN(c2ccc(F)cc2)CC1)c1ccc2c(c1)OCO2
The inhibition of the first is higher: 45.8% for the first, -12.2% for the second.

First: OCC(O)CN(c1ccccc1)c1ccccc1 (stereo unspecified)
Second: Cc1cccc(/C=N/NC(=O)CNc2cccc3ccccc23)n1
The inhibition of the first is lower: -11.6% for the first, -0.344% for the second.

Going from `COc1cc(Br)c(-c2sc(Nc3ccccc3)n[n+]2-c2ccccc2)cc1OC` to `CC(C)(C)S(=O)(=O)c1ccccc1-c1noc(-c2ccccc2)c1C(N)=O`, the inhibition falls from 0.144% to -8.06%.

First: COc1ccc(C)cc1S(=O)(=O)Nc1cccc(Cl)c1Cl
Second: NC(=S)Nc1c(Cl)cccc1Cl
The inhibition of the first is higher: 8.72% for the first, -4.22% for the second.

Compared with `CCOc1ccc(NC(=O)CCC(=O)N/N=C/c2ccc([N+](=O)[O-])s2)cc1`, `O=C(O)c1ccn(COc2ccc(Br)cc2)n1` is lower in inhibition: 50.6% for the first, -13.4% for the second.

First: O=C(NCCNc1ccc([N+](=O)[O-])cc1)c1cccc2c(Br)cccc12
Second: O=C(NCCCn1ccnc1)c1ccccc1F
The inhibition of the first is lower: 5.94% for the first, 7.44% for the second.

First: c1ccc(Cc2ccc(OCCn3ccnc3)cc2)cc1
Second: C=CCc1cc(C)ccc1OCCCn1ccnc1
The inhibition of the first is lower: 28.2% for the first, 36.6% for the second.

First: COc1ccc(NC(=O)CN(C)C(=O)/C=C/c2cn(Cc3ccccc3)nc2-c2cccnc2)cc1
Second: CCN1C(=O)[C@H]2[C@@H](c3ccc(-c4ccc(OC)cc4)cc3)N[C@@](Cc3ccccc3)(C(=O)OC)[C@H]2C1=O
The inhibition of the first is higher: 4% for the first, -3.65% for the second.

First: CCOC(=O)C1(CCOC)CCN(Cc2cc3ccccc3s2)CC1
Second: Cc1cc(Nc2cc(N3CCN(C)CC3)nc(Sc3ccc(NC(=O)C4CC4)cc3)n2)n[nH]1
The inhibition of the first is lower: 6.96% for the first, 26.9% for the second.

With `CCc1noc(C)c1C(=O)NNC(=O)c1ccc(F)cc1` the inhibition was -6.32%.

For `CN(C)CCCCCN(C)Cc1cc2ccccc2o1`, the inhibition was 69.5% (active).
With `CCOc1cc(NC(=O)c2ccccc2C(=O)O)c(OCC)cc1NC(=O)c1ccccc1F` the inhibition was 60.5% (active).
In the case of `Cc1occc1C(=O)N/N=C/c1ccc(-c2cccc([N+](=O)[O-])c2)o1`, the inhibition is reported as 67.8% (active).
With `O=C(CCc1ccccc1)Nc1ncc([N+](=O)[O-])s1` the inhibition was 86.1% (active).
For `CN(C)CCCNC(=O)/C=C/c1ccc(OCc2c(F)cccc2Cl)cc1`, the inhibition was 55.5% (active).
For `Cc1cc(C)c2[nH]c(=O)c(CN(Cc3ccccc3)C(=S)NCCCN(C)C)cc2c1`, the inhibition was 59.1% (active).
For `O=[N+]([O-])c1cc(S(=O)(=O)Nc2cccc(Cl)c2)ccc1N=Nc1c(O)[nH]c2ccccc12`, the inhibition was 61.7% (active).
For `O=C(Nc1cccc(-c2nc3ncccc3o2)c1)c1ccco1`, the inhibition was 69.4% (active).
In the case of `CN1CCN(c2ccc(S(=O)(=O)N3CCOCC3)cc2NC(=O)CCc2ccccc2)CC1`, the inhibition is reported as 54.9% (active).
In the case of `CCN1CCN(c2ccc(S(=O)(=O)N3CCCCC3)cc2NC(=O)Cc2c(Cl)cccc2Cl)CC1`, the inhibition is reported as 65.7% (active).
In the case of `CC1CCC2CCCCC2N1C(=O)c1cc([N+](=O)[O-])cc([N+](=O)[O-])c1` (stereo unspecified), the inhibition is reported as 56% (active).
For `COc1ccc(C)cc1Nc1n[n+](-c2ccccc2)c(-c2cccc(Cl)c2Cl)s1`, the inhibition was 61.2% (active).
With `COc1ccc(C(=O)NCC(=O)N/N=C/c2ccc([N+](=O)[O-])s2)cc1OC` the inhibition was 64.6% (active).
In the case of `CC(C)(C)c1cc(C(=O)N/N=C/c2ccc([N+](=O)[O-])s2)n[nH]1`, the inhibition is reported as 57.6% (active).
For `Cc1ccccc1NCC(=O)N/N=C\c1ccc([N+](=O)[O-])s1`, the inhibition was 64.6% (active).
For `Brc1ccc(OCCn2ccnc2)cc1`, the inhibition was 68.5% (active).
For `CCCCN(C)CCCNC(=O)c1cc(-c2cccs2)nc2ccccc12`, the inhibition was 63.8% (active).
For `Clc1c(OCCCn2ccnc2)ccc2ccccc12`, the inhibition was 61.3% (active).
